The source made the active and inactive calls. The rule behind the calls is not given here.
How the values were obtained:
[1] = target: T1, Cytochrome P450 3A4 (Homo sapiens, UniProt P08684); assay: Inhibition of CYP3A4 assessed as inhibition rate
[2] = target: T2, Arachidonate 5-lipoxygenase-activating protein (Homo sapiens, UniProt P20292); assay: Displacement of [3H]3-[5-(pyrid-2-ylmethoxy)-3-tert-butylthio-1-benzyl-indol-2-yl]-2,2-dimethylpropionic acid from FLAP in human polymorphonuclear cell membrane
T2 sequence (P20292 whole entry): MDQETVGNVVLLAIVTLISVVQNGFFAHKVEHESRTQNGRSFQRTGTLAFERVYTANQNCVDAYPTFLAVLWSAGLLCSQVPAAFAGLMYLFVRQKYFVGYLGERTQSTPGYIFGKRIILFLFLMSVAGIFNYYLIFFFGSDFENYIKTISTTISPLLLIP

[3] = Inhibition of calcium ionophore A-23187-stimulated LTB4 production in human leukocytes by ELISA; type: functional, cell-based; conditions: Leukocyte
In short: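 Dextran-sedimented, hypotonically lysed human leukocytes at 1.25 × 10^5 cells/mL, preincubated 5 min at 37 °C with compound in DMSO. Stimulated 5 min at 37 °C with A23187 (5 μL of 0.5 mM into 250 μL). Supernatant LTB4 measured by ELISA at 1:4 dilution; IC50 by nonlinear regression of % inhibition vs log concentration.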

[4] = system: Blood; assay: Inhibition of calcium ionophore A-23187-stimulated LTB4 production in human whole blood by ELISA; type: functional, tissue-based
In short: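 Heparinized human whole blood preincubated 15 min at 37 °C with compound in DMSO. Stimulated 30 min at 37 °C with A23187 (2 μL of 1.5 mM into 150 μL). Plasma LTB4 measured by ELISA at 1:100 dilution; IC50 by nonlinear regression. A single value is one assay averaging two donors.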

[5] = target: Cytochrome P450 2C9 (Homo sapiens, UniProt P11712); assay: Inhibition of CYP2C9; type: ADME
Chain of Cytochrome P450 2C9 (P11712 whole entry): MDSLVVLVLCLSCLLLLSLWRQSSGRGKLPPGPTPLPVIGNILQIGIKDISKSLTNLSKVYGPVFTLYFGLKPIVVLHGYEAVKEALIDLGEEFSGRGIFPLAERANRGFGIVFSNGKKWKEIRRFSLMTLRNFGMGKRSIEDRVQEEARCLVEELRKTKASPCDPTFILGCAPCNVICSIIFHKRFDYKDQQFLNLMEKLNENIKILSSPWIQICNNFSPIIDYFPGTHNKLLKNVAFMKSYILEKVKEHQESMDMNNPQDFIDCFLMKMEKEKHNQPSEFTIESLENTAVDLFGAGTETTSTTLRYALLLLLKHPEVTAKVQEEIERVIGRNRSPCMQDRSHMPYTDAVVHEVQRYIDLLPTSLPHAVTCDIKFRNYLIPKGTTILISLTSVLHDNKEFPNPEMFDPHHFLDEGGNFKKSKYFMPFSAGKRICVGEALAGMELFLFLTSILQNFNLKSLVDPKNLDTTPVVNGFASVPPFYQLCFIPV

[6] = target: Cytochrome P450 2D6 (Homo sapiens, UniProt P10635); assay: Inhibition of CYP2D6; type: ADME
Chain of Cytochrome P450 2D6 (P10635 whole entry): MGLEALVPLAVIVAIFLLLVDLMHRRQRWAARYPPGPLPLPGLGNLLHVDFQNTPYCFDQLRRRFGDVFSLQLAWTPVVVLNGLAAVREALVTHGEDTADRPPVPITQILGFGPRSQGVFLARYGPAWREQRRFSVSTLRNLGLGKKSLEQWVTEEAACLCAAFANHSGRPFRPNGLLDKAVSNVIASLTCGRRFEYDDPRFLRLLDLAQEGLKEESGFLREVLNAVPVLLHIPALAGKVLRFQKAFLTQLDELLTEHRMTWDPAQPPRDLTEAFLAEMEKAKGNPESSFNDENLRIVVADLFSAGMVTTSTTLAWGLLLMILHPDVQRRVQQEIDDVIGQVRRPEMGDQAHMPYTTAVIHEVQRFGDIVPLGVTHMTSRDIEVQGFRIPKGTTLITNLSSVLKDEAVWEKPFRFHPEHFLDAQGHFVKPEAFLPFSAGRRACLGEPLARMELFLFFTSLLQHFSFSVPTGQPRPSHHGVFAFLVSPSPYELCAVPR

[7] = target: CYP3A4 (Homo sapiens, UniProt P08684); assay: Inhibition of CYP3A4 at 10 uM; type: ADME
Chain of CYP3A4 (P08684 whole entry): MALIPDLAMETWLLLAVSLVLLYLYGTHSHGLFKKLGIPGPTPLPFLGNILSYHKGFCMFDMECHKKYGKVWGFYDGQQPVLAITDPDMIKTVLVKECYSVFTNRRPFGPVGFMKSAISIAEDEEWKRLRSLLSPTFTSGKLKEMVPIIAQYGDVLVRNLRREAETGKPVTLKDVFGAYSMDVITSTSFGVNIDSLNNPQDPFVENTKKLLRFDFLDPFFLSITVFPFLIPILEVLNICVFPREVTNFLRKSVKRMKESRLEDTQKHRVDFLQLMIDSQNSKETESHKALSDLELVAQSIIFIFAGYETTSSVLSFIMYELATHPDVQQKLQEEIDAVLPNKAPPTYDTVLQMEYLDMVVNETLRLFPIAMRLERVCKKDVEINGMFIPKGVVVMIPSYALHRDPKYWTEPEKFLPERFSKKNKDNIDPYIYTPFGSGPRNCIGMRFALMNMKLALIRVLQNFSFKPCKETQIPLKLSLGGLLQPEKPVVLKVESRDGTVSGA

[8] = Bioavailability in dog at 2 mg/kg, iv and 5 mg/kg, po; type: ADME, organism-based, Canis lupus familiaris; conditions: in vivo
[9] = target: T1, Cytochrome P450 3A4; assay: Inhibition of CYP3A4; type: ADME
[10] = target: T3, Cytochrome P450 1A2 (Homo sapiens, UniProt P05177); assay: Inhibition of CYP1A2; type: ADME
T3 sequence (P05177 whole entry): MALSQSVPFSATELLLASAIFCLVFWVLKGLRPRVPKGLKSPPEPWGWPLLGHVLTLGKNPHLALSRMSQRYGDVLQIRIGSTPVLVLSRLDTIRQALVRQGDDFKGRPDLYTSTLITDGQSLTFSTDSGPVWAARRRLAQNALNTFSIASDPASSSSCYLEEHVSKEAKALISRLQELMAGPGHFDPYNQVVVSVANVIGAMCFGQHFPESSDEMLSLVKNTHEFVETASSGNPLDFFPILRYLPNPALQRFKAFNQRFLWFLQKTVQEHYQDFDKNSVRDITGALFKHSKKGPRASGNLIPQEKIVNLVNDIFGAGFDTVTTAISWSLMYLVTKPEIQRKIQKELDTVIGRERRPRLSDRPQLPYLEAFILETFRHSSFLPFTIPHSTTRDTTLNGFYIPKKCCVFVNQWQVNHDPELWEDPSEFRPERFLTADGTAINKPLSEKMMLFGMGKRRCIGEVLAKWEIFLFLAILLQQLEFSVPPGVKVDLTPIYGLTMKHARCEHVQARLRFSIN

[11] = Bioavailability in Sprague-Dawley rat at 2 mg/kg, iv and 10 mg/kg, po; type: ADME, organism-based; conditions: Sprague-Dawley, in vivo
In short: (§1)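 Male rats fasted overnight, 2 or 3 per route. Dosing was 2 mg/kg i.v. as a jugular bolus in PEG400/ethanol/water (40/10/50) and 10 mg/kg p.o. by gavage in 0.5% methylcellulose. Jugular cannula blood was sampled up to 24 h (8-9 samples). Plasma was acetonitrile-precipitated with buspirone internal standard and quantified by LC-MS/MS, positive ESI MRM, calibration […], LLOQ 1-5 ng/mL.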

[12] = Half life in Sprague-Dawley rat at 2 mg/kg, iv; type: ADME, organism-based; design: dose 2 mg/kg, route intravenous; conditions: in vivo; in short: as §1
[13] = Cmax in Sprague-Dawley rat after 10 mg/kg oral dose; type: ADME, organism-based; design: dose 10 mg/kg, route oral; conditions: in vivo; in short: as §1
[14] = AUC in Sprague-Dawley rat at 10 mg/kg, po; type: ADME, organism-based; design: dose 10 mg/kg, route oral; conditions: plasma; in short: as §1
[15] = Clearance in Sprague-Dawley rat at 2 mg/kg, iv and 10 mg/kg, po; type: ADME, organism-based; conditions: in vivo; in short: as §1
[16] = Volume of distribution at steady state in Sprague-Dawley rat at 2 mg/kg, iv and 10 mg/kg, po; type: ADME, organism-based; conditions: in vivo, read-out: Vdss; in short: as §1
[17] = target: Cytochrome P450 2C19 (Homo sapiens, UniProt P33261); assay: Inhibition of CYP2C19; type: ADME
Chain of Cytochrome P450 2C19 (P33261 whole entry): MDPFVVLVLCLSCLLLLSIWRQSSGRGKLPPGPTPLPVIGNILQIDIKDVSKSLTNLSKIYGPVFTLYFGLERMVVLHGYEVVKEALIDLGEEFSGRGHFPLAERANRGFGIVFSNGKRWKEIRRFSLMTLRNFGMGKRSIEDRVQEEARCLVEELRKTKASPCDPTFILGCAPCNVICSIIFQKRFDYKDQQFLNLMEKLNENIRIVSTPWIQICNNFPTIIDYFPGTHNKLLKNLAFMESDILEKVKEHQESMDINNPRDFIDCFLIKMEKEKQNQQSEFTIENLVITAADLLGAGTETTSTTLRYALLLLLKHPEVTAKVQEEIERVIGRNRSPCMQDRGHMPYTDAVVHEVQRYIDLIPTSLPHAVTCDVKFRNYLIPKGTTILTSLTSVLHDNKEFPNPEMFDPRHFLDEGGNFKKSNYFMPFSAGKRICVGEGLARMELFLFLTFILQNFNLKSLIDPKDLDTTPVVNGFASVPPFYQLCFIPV

[18] = Volume of distribution in dog at 2 mg/kg, iv and 5 mg/kg, po; type: ADME, organism-based, Canis lupus familiaris; conditions: in vivo
[19] = Half life in dog at 2 mg/kg, iv; type: ADME, organism-based, Canis lupus familiaris; design: dose 2 mg/kg, route intravenous; conditions: in vivo
[20] = system: Mus musculus; assay: Antiasthamatic activity against ovalbumin-induced airway lung inflammation in BALB/c mouse bronchoalveolar lavage model assessed as inhibition of increase om cysteinyl leukotrienes level at 10 mg/kg, po every 6 hrs administered 2 hrs prior to ovalbumin-challenge after 24 hrs; type: functional
In short: (§2)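 Female BALB/c mice (20-25 g) were sensitized i.p. with OVA 100 μg/alum on days 0 and 14, then given intranasal OVA 50 μg in saline on day 21 under isoflurane. Oral 0.5% methocel vehicle or drug 10 mg/kg started 2 h before challenge, then every 6 h (4 doses). BAL with 4 × 0.3 mL PBS at 24 h; CysLTs and IL-5 by EIA, EPO by peroxidase assay.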

[21] = system: Mus musculus; assay: Antiasthamatic activity against ovalbumin-induced airway lung inflammation in BALB/c mouse bronchoalveolar lavage model assessed as inhibition of increase in eosinophile peroxidase level at 10 mg/kg, po every 6 hrs administered 2 hrs prior to ovalbumin-challenge after 24 hrs; type: functional; in short: as §2
[22] = system: Mus musculus; assay: Antiasthamatic activity against ovalbumin-induced airway lung inflammation in BALB/c mouse bronchoalveolar lavage model assessed as inhibition of increase in IL5 level at 10 mg/kg, po every 6 hrs administered 2 hrs prior to ovalbumin-challenge after 24 hrs; type: functional, organism-based; design: dose 10 mg/kg; in short: as §2
[23] = Plasma concentration in BALB/c mouse at 10 mg/kg, po after 6 hrs; type: ADME, organism-based; design: dose 10 mg/kg, route oral
In short: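 Female BALB/c mice, separate cohort (n = 6). Single oral dose 10 mg/kg; plasma drug level measured 6 h post-dose.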

[24] = Half life in Sprague-Dawley rat at 10 mg/kg, po; type: ADME, organism-based; design: dose 10 mg/kg, route oral; conditions: in vivo; in short: as §1
[25] = system: Rattus norvegicus; assay: Volume of distribution at steady state in Sprague-Dawley rat at 10 mg/kg, po; type: ADME, organism-based; design: dose 10 mg/kg, route oral; conditions: in vivo; in short: as §1
[26] = Clearance in Sprague-Dawley rat 10 mg/kg, po; type: ADME, organism-based; design: dose 10 mg/kg, route oral; conditions: in vivo; in short: as §1
[27] = Half life in Sprague-Dawley rat at 2 mg/kg, iv after 6 to 24 hrs; type: ADME, organism-based; design: dose 2 mg/kg, route intravenous; conditions: in vivo; in short: as §1

T1 sequence (P08684 whole entry): as the sequence (P08684 whole entry) above

| Compound | TDI [1] | IC50 [2] | IC50 [3] | IC50 [4] | IC50 [5] | IC50 [6] | other results |
| --- | --- | --- | --- | --- | --- | --- | --- |
| Cc1cnc(-c2ccc(Cn3c(CC(C)(C)C(=O)O)c(SC(C)(C)C)c4cc(OCc5ccccn5)ccc43)cc2)s1 | 0.014 min⁻¹ | 4.8 nM | – | – | – | – | – |
| CC(C)(C)Sc1c(CC(C)(C)C(=O)O)n(Cc2ccc(Cl)cc2)c2ccc(OCc3ccc4ccccc4n3)cc12 [QUIFLAPON] | 0.009 min⁻¹ | – | 0.5 nM | 540 nM | 500 nM | 11000 nM | – |
| CC(C)(C)Sc1c(CC(C)(C)C(=O)O)n(Cc2ccc(-c3ncc(F)s3)cc2)c2ccc(OCc3ccccn3)cc12 | 0.017 min⁻¹ | 2.1 nM | – | – | – | – | – |
| CC(C)(Cc1cc2cc(OCc3ccccn3)ccc2n1Cc1ccc(-c2nccs2)cc1)C(=O)O | – | 299 nM | 19 nM | 5520 nM | – | – | – |
| Cc1csc(-c2ccc(Cn3c(CC(C)(C)C(=O)O)c(SC(C)(C)C)c4cc(OCc5ccccn5)ccc43)cc2)n1 | 0.006 min⁻¹ | 7.3 nM | – | – | – | – | – |
| CC(C)(Cc1c(CC2CCC2)c2cc(OCc3ccccn3)ccc2n1Cc1ccc(-c2nccs2)cc1)C(=O)O | – | 6.6 nM | 1.1 nM | 391 nM | – | – | – |
| CC(C)(Cc1c(C(=O)C2CCC2)c2cc(OCc3ccccn3)ccc2n1Cc1ccc(-c2nccs2)cc1)C(=O)O | – | 444 nM | 130 nM | 33500 nM | – | – | – |

Continued, in another order:

| TDI [1] | IC50 [2] | IC50 [3] | IC50 [4] | IC50 [5] | IC50 [6] | Compound | other results |
| --- | --- | --- | --- | --- | --- | --- | --- |
| – | 6.5 nM | 1.3 nM | 577 nM | 10000 nM | > 10000 nM | Cc1ccc(-c2ccc(Cn3c(CC(C)(C)C(=O)O)c(SC(C)(C)C)c4cc(OCc5ccccn5)ccc43)cc2)cn1 | inhibition at 10 µM [7]: 64% |
| – | 793 nM | 2000 nM | – | – | – | COc1ccc(-c2ccc(Cn3c(CC(C)(C)C(=O)O)c([S+]([O-])C(C)(C)C)c4cc(OCc5ccccn5)ccc43)cc2)cn1 (centres undefined) | – |
| 0.015 min⁻¹ | 4.2 nM | 0.5 nM | 349 nM | > 50000 nM | > 30000 nM | COc1ccc(-c2ccc(Cn3c(CC(C)(C)C(=O)O)c(SC(C)(C)C)c4cc(OCc5ccccn5)ccc43)cc2)cn1 | bioavailability [8]: 64%; IC50 [9]: > 50000 nM; IC50 [10]: > 50000 nM; bioavailability [11]: 100%; half-life [12]: 2.2 h; Cmax [13]: 9000 ng/mL; AUC [14]: 26000 ng·h/mL; clearance [15]: 5.4 mL/min/kg; Vd [16]: 0.3 L/kg; IC50 [17]: > 50000 nM; Vd [18]: 0.41 L/kg; half-life [19]: 5.2 h; inhibition in vivo at 10 mg/kg [20]: 60%; inhibition in vivo at 10 mg/kg [21]: 60%; Activity [22]: Active; concentration at 6 h [23]: 406 nM |
| – | 6.8 nM | 4.1 nM | 277 nM | > 10000 nM | > 10000 nM | COc1ccc(-c2ccc(Cn3c(CC(C)(C)C(=O)O)c(SC(C)(C)C)c4cc(OCc5ccccn5)ccc43)cc2)nc1 | inhibition at 10 µM [7]: 61%; bioavailability [11]: 100%; Cmax [13]: 21800 ng/mL; AUC [14]: 61600 ng·h/mL; half-life [24]: 1.9 h; Vdss [25]: 0.51 L/kg; CL/F [26]: 2.8 mL/min/kg |
| – | 9 nM | 3.4 nM | 370 nM | 15500 nM | 2600 nM | CC(C)(C)Sc1c(CC(C)(C)C(=O)O)n(Cc2ccc(-c3cccnc3)cc2)c2ccc(OCc3ccccn3)cc12 | IC50 [9]: 4700 nM; bioavailability [11]: 8%; Cmax [13]: 920 ng/mL; AUC [14]: 1880 ng·h/mL; clearance [15]: 7 mL/min/kg; Vd [16]: 0.38 L/kg; half-life [27]: 7.6 h |

Reference: ChEMBL document CHEMBL1153536, “5-lipoxygenase-activating protein inhibitors: development of 3-[3-tert-butylsulfanyl-1-[4-(6-methoxy-pyridin-3-yl)-benzyl]-5-(pyridin-2-ylmethoxy)-1H-indol-2-yl]-2,2-dimethyl-propionic acid (AM103)” (J Med Chem, 2009)
